Broadly, the MIC is the smallest concentration in the dilution series that meets the test's criterion for growth inhibition.

Values after ≈ are worked out from the molar mass of the structure shown. Positions of bridges follow the written chain, without caps; N, C: chain ends. Residues, ends and D or L forms follow the SMILES beside them.

Data set [1] is described as follows: Drug uptake in mouse RAW264.7 using FITC-labeled compound at 5 uM incubated for 2 hrs by flow cytometry. The format is ADME, cell-based. Particulars: raw264.7, 2 h. The procedure, abridged: (§1)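 Confluent RAW264.7 cells were resuspended in PBS and incubated at 37 °C with 5 µM FITC-labeled peptide. Samples taken at 0.5 h and 2 h were quenched with 0.4% Trypan blue for extracellular fluorescence. Uptake (percent internalized cells) was read by flow cytometry, with free FITC as negative control.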
(In flow cytometry, cells or beads pass a laser one at a time.)

Data set [2] has as its system Salmonella typhimurium. The experiment in a line: Antibacterial activity against Salmonella typhimurium ATCC 14028 using 1 hr cathepsin B pre-treated compound followed by incubation for 16 to 18 hrs at pH 5 by broth microdilution method. It is filed as functional, Salmonella enterica subsp. enterica serovar Typhimurium. Particulars: Salmonella enterica. In short, it runs like this:
(§2)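 Cathepsin B (bovine spleen, 10 µg/mL) was added for 1 h at 37 °C, and the reaction was stopped with 9 volumes of MHB. MIC was then run by broth microdilution (5 × 10^5 CFU/mL, 16–18 h, 37 °C) in medium adjusted to pH 5.0.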
In general terms: Broth dilution looks for growth in wells or tubes with falling amounts of substance.

A short description of data set [3]: Drug localisation in cytosol of mouse RAW264.7 using FITC-labeled compound at 5 uM incubated for 2 hrs by confocal microscopy. It is filed as ADME, cell-based. In short, it runs like this:
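RAW264.7 cells were plated for 18 h at 37 °C, then given 5 µM FITC or FITC-labeled peptide for 2 h. Nuclei were stained with Hoechst 33342 and membranes with FM 4-64 (each 5 µg/mL) for 30 min at 37 °C. Cells were PBS-washed and imaged by confocal fluorescence microscopy.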

Data set [4] has as its system Salmonella typhimurium. The experiment in a line: Bactericidal activity against 2 hrs-gentamicin pre-exposed Salmonella typhimurium ATCC 14028 assessed as reduction colony forming units at 20 uM incubated for 10 hrs relative to marine peptide N6. The format is functional, Salmonella enterica subsp. enterica serovar Typhimurium. Further details: scale not given: the % may be the effect or the level left. The procedure, abridged:
(§3)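 Macrophage protection assay. RAW264.7 cells (5 × 10^4/well, 24 h) were infected with S. Typhimurium ATCC14028 at MOI 10 for 1 h in DMEM/10% FBS, exposed to 100 µg/mL gentamicin for 2 h at 37 °C, and PBS-washed. Peptides in DMEM/10% FBS were added for 10 h. Cells were lysed with 0.1% Triton X-100 and CFU plated; log10 CFU reduction versus untreated cells. Three replicates; two independent experiments; one-way ANOVA with Tukey.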

Data set [5] deals with Salmonella typhimurium. Put plainly: Antibacterial activity against Salmonella typhimurium ATCC 14028 infected in ICR mouse model of peritonitis assessed as mouse survival at 1 umol/kg, ip dosed at 0.5 and 8 hrs post infection and measured daily for 7 days.
Data set [6] concerns Salmonella typhimurium. The experiment in a line: Antibacterial activity against Salmonella typhimurium ATCC 14028 infected in ICR mouse model of peritonitis assessed as reduction colony forming units in intracellular fluids at 1 umol/kg, ip dosed at 2 hrs post infection and measured after 10 hrs post dose. The format is functional, Salmonella enterica subsp. enterica serovar Typhimurium. The procedure, abridged: (§4)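 Six-week-old female ICR mice (six per group) received ip S. Typhimurium ATCC14028 (5 × 10^5 CFU, 0.5 mL). Peptide was given ip 2 h post-infection and mice were killed 10 h after treatment. Peritoneum was lavaged with 5 mL ice-cold PBS and total CFU counted. For intracellular CFU, pelleted cells were treated with 100 µg/mL gentamicin for 1 h at 37 °C, washed, lysed and plated. PBS served as negative control, ciprofloxacin as positive.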

In data set [7] the test system is Salmonella typhimurium. Put plainly: Antibacterial activity against Salmonella typhimurium ATCC 14028 infected in ICR mouse model of peritonitis assessed as reduction colony forming units in total peritoneal fluids at 1 umol/kg, ip dosed at 2 hrs post infection and measured after 10 hrs post dose. The format is functional, Salmonella enterica subsp. enterica serovar Typhimurium. The procedure, abridged: as §4

In data set [8] the test system is Salmonella typhimurium. The experiment in a line: Bactericidal activity against 2 hrs-gentamicin pre-exposed Salmonella typhimurium ATCC 14028 assessed as reduction colony forming units at 20 uM incubated for 10 hrs. The format is functional, Salmonella enterica subsp. enterica serovar Typhimurium. The procedure, abridged: as §3
Data set [9] deals with Salmonella typhimurium. Put plainly: Antibacterial activity against Salmonella typhimurium ATCC 14028 incubated for 16 to 18 hrs at pH 7.2 by broth microdilution method. It is filed as functional, Salmonella enterica subsp. enterica serovar Typhimurium. Particulars: Salmonella enterica. In short, it runs like this: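 Broth microdilution in MH broth. S. Typhimurium ATCC14028 was grown overnight at 37 °C to semi-log phase, pelleted, and diluted to OD600 0.01; final inoculum was 5 × 10^5 CFU/mL. Plates were incubated 16–18 h at 37 °C. MIC is the lowest peptide concentration with no visible growth. Data are in duplicate from at least two independent experiments.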

Data set [10] can be described thus: Cytotoxicity in mouse RAW264.7 assessed as cell survival at 100 uM incubated for 8 hrs by MTT assay. The format is cell-based. The settings on record: RAW264.7 cells, read-out: Survival. The procedure, abridged:
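RAW264.7 cells seeded at 2.5 × 10^4 cells/well, cultured 24 h, then exposed for 8 h to 2-fold dilutions from 100 to 0.625 µM. MTT at 5 mg/mL added for 4 h, formazan dissolved in DMSO, absorbance read at 570 nm. Untreated cells served as control. Samples run in triplicate.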
(Formazan colour is commonly taken as a measure of viable cells.)

Data set [11] is described as follows: Drug internalization in mouse RAW264.7 using FITC-labeled compound at 2 uM pre-incubated for 1 hr with lipid rafts disruptor methyl-beta-cyclodextrin followed by compound addition and subsequent incubation for 2 hrs by flow cytometry. The format is ADME, cell-based. Particulars: raw264.7, 2 h. In short, it runs like this: (§5)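 RAW264.7 cells were pretreated 1 h at 37 °C with 3 mM amiloride, 20 µM nocodazole, 6 µg/mL chlorpromazine or 5 mM MβCD. FITC-labeled peptide was then added for 2 h at 37 °C. Extracellular fluorescence was quenched with 0.4% Trypan blue and intracellular fluorescence read by flow cytometry against an untreated control.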

The nature of data set [12]: Drug uptake in mouse RAW264.7 using FITC-labeled compound at 5 uM incubated for 0.5 hrs by flow cytometry. It is filed as ADME, cell-based. The settings on record: raw264.7, 0.5 h. The procedure, abridged: as §1
The nature of data set [13]: Drug internalization in mouse RAW264.7 using FITC-labeled compound at 2 uM pre-incubated for 1 hr with macropinocytosis inhibitor amiloride followed by compound addition and subsequent incubation for 2 hrs by flow cytometry. The settings on record: raw264.7, 2 h. It is filed as ADME, cell-based. The procedure, abridged: as §5
The test system of data set [14] is Salmonella typhimurium. Put plainly: Antibacterial activity against Salmonella typhimurium ATCC 14028 using 1 hr cathepsin B pre-treated compound at pH 5 incubated for 16 to 18 hrs at by broth microdilution method. The settings on record: Salmonella enterica. It is filed as functional, Salmonella enterica subsp. enterica serovar Typhimurium. In short, it runs like this:
as §2

For data set [15], the system named is Salmonella typhimurium. Put plainly: Antibacterial activity against Salmonella typhimurium ATCC 14028 infected in ICR mouse model of peritonitis assessed as reduction colony forming units in spleen at 1 to 2 umol/kg, ip dosed at 2 hrs post infection and measured after 10 hrs post dose relative to marine peptide N6. The format is functional, Salmonella enterica subsp. enterica serovar Typhimurium. On the set-up: scale not given: the % may be the effect or the level left. In short, it runs like this:
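Female ICR mice, six weeks old (six per group), were infected ip with S. Typhimurium ATCC14028 (5 × 10^5 CFU, 0.5 mL). Peptide was given ip at 1, 1.5 or 2 µmol/kg 2 h post-infection. Mice were killed 10 h after treatment, and kidneys and spleens were homogenized in sterile PBS for CFU counts of translocated bacteria. PBS-treated mice served as negative control, ciprofloxacin-treated mice as positive.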

A short description of data set [16]: Drug internalization in mouse RAW264.7 using FITC-labeled compound at 2 uM pre-incubated for 1 hr with tubulin polymerization inhibitor nocodazole followed by compound addition and subsequent incubation for 2 hrs by flow cytometry. The settings on record: raw264.7, 2 h. It is filed as ADME, cell-based. In short, it runs like this:
as §5

A short description of data set [17]: Drug internalization in mouse RAW264.7 using FITC-labeled compound at 2 uM pre-incubated for 1 hr with clathrin-mediated endocytosis inhibitor chlorpromazine followed by compound addition and subsequent incubation for 2 hrs by flow cytometry. The settings on record: raw264.7, 2 h. The format is ADME, cell-based. In short, it runs like this: as §5

With `CC(C)[C@@H]1NC(=O)CNC(=O)[C@H](CC(N)=O)NC(=O)[C@H](CCCNC(=N)N)NC(=O)[C@H](Cc2ccc(O)cc2)NC(=O)[C@H](C(C)C)NC(=O)[C@@H](NC(=O)[C@@H](NC(=O)[C@H](CC(N)=O)NC(=O)[C@H](Cc2c[nH]c3ccccc23)NC(=O)[C@H](C)NC(=O)[C@H](Cc2ccccc2)NC(=O)CN)C(C)C)CSSC[C@@H](C(=O)N[C@@H](Cc2cnc[nH]2)C(=O)N[C@@H](CCCNC(=N)N)C(=O)N[C@@H](CCCNC(=N)N)C(=O)N[C@@H](C)C(=O)N[C@@H](CC(N)=O)C(N)=O)NC(=O)[C@H](C(C)C)NC(=O)[C@H](CCCNC(=N)N)NC1=O` (H-GFAWNVCVYRNGVRVCHRRAN-NH2; disulfide 7-16), the Drug uptake in data set [1] is recorded as 75.2%; in data set [3], “Active”; in data set [11], “Active”; in data set [12], 30.4%; in data set [13], “Not Active”; in data set [16], “Not Active”. For the same compound, the Drug uptake result in [17] is “Active”. For the same compound, the minimal inhibitory concentration (MIC) stood at 3.2 µM (≈ 7.92 µg/mL) in the data set on Salmonella typhimurium [2], 0.81 µM (≈ 2 µg/mL) in the data set on Salmonella typhimurium [9] and 1.62 µM (≈ 4.01 µg/mL) in the data set on Salmonella typhimurium [14]. For the same compound, the Activity in the data set with Salmonella typhimurium [4] amounted to 96.3%; in the data set with Salmonella typhimurium [5] it was 66.7%; in the data set on Salmonella typhimurium [6] it was 2.22 log10CFU; in the data set on Salmonella typhimurium [7] it was 3.04 log10CFU; in the data set on Salmonella typhimurium [8], 2.01 log10CFU; in the data set with Salmonella typhimurium [15], 200%. Also, the viability at 8 h, 100 µM in [10] turned out to be 93.5%.

In the case of `CC(C)[C@H](NC(=O)CCCCCN1C(=O)CC(SC[C@H](N)C(=O)N[C@@H](Cc2ccc(O)cc2)C(=O)NCC(=O)N[C@@H](CCCNC(=N)N)C(=O)N[C@@H](CCCCN)C(=O)N[C@@H](CCCCN)C(=O)N[C@@H](CCCNC(=N)N)C(=O)N[C@@H](CCCNC(=N)N)C(=O)N[C@@H](CCC(N)=O)C(=O)N[C@@H](CCCNC(=N)N)C(=O)N[C@@H](CCCNC(=N)N)C(=O)N[C@@H](CCCNC(=N)N)C(=O)O)C1=O)C(=O)N[C@@H](CCCNC(N)=O)C(=O)Nc1ccc(COC(=O)NCC(=O)N[C@@H](Cc2ccccc2)C(=O)N[C@@H](C)C(=O)N[C@@H](Cc2c[nH]c3ccccc23)C(=O)N[C@@H](CC(N)=O)C(=O)N[C@H](C(=O)N[C@H]2CSSC[C@@H](C(=O)N[C@@H](Cc3cnc[nH]3)C(=O)N[C@@H](CCCNC(=N)N)C(=O)N[C@@H](CCCNC(=N)N)C(=O)N[C@@H](C)C(=O)N[C@@H](CC(N)=O)C(=O)O)NC(=O)[C@H](C(C)C)NC(=O)[C@H](CCCNC(=N)N)NC(=O)[C@H](C(C)C)NC(=O)CNC(=O)[C@H](CC(N)=O)NC(=O)[C@H](CCCNC(=N)N)NC(=O)[C@H](Cc3ccc(O)cc3)NC(=O)[C@H](C(C)C)NC2=O)C(C)C)cc1` (some centres undefined), the Drug uptake is recorded as 95.8% in data set [1]; “Active” in [3]; “Active” in data set [11]; 82.1% in data set [12]; “Active” in data set [13]; “Not Active” in data set [16]. The Drug uptake entry in data set [17] is listed as “Not Active”. Besides, the MIC is 13.6 µM (≈ 64.4 µg/mL) in the data set on Salmonella typhimurium [2], > 27.2 µM in the data set on Salmonella typhimurium [9] and 1.7 µM (≈ 8.05 µg/mL) with Salmonella typhimurium [14]. For the same compound, the Activity was 67.2% in the data set with Salmonella typhimurium [4]; 66.7% in the data set on Salmonella typhimurium [5]; 1.39 log10CFU in the data set with Salmonella typhimurium [6]; 1.87 log10CFU in the data set with Salmonella typhimurium [7]; 1.06 log10CFU in the data set on Salmonella typhimurium [8]; 81% in the data set with Salmonella typhimurium [15]. Moreover, the viability at 8 h, 100 µM in data set [10] came to 88.9%.

The values above are taken from ChEMBL document CHEMBL4196141, “Improved Antibacterial Activity of the Marine Peptide N6 against Intracellular Salmonella Typhimurium by Conjugating with the Cell-Penetrating Peptide Tat11 via a Cleavable Linker” (J Med Chem, 2018).
